Results reported in ChEMBL document CHEMBL1127041, “(Imidazolylphenyl)pyrrol-2-one inhibitors of cardiac cAMP phosphodiesterase” (J Med Chem, 1993).
Active and inactive are the calls of the source. No cut-off for these calls is given here.

Experiments:
Canis lupus familiaris [1] = species: Canis lupus familiaris; assay: (§1) Inhibition of cAMP PDE in canine cardiac tissue; conditions: concentration not given here
Procedure, shortened: (§2)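 The enzyme was partially purified cAMP phosphodiesterase from canine brain or cardiac tissue. IC50 is the concentration giving 50% inhibition, taken from the mean of three separate dose-response determinations. Near the IC50, inhibition at the test doses ranged by less than ±8%.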

Mustela putorius furo [2] = species: Mustela putorius furo; assay: In vitro inotropic effect, 20% increase in the force of contraction of isolated ferret papillary muscle strips (two EC20 determinations); assay type: functional; conditions: Muscle tissue
Procedure, shortened: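 Contractile force was measured in isolated ferret papillary muscle in vitro. EC20 is the dose that gives a 20% increase in force. Two separate EC20 determinations were made.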

[3] = Inhibition of cAMP PDE from canine brain; design: species or system Canis lupus familiaris; procedure, shortened: as §2
[4] = as §1; design: species or system Canis lupus familiaris; procedure, shortened: as §2
Canis familiaris [5] = assay: Mean percentage change in the left ventricular contractility (dP/dt) in pentobarbital anesthetized dogs at 0.3 mg/kg; assay type: functional, Canis lupus familiaris, Heart left ventricle
Procedure, shortened: (§3)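 Pentobarbital-anesthetized dogs received doses of 0.1 and 0.3 mg/kg. Left ventricular dP/dt, heart rate and mean arterial pressure were monitored. Values are mean percent change from control ± SEM, n = 6.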

Canis familiaris [6] = assay: Mean percentage change in heart rate of pentobarbital anesthetized dogs at 0.1 mg/kg; assay type: functional, Canis lupus familiaris; procedure, shortened: as §3
Mustela putorius furo [7] = species: Mustela putorius furo; assay: In vitro inotropic effect, 20% increase in the force of contraction of isolated ferret papillary muscle strips; assay type: functional; conditions: Muscle tissue
Procedure, shortened: (§4)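 Isolated ferret papillary muscle in vitro. The read-out is the dose that gives a 20% rise in contractile force over control (EC20). "NR" means this rise was not reached at 100 μM.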

Canis familiaris [8] = assay: Mean percentage change in the left ventricular contractility (dP/dt) in pentobarbital anesthetized dogs at 0.1 mg/kg; assay type: functional, Canis lupus familiaris, Heart left ventricle; procedure, shortened: as §3
Canis lupus familiaris [9] = species: Canis lupus familiaris; assay: Percentage inhibition of cAMP PDE in canine brain tissue; assay type: tissue-based; conditions: dose or concentration not given here
Canis familiaris [10] = assay: Percentage decrease in Mean arterial pressure in pentobarbital anesthetized dogs at 0.3 mg/kg; assay type: functional, Canis lupus familiaris, Artery; procedure, shortened: as §3
Canis familiaris [11] = assay: Mean percentage change in heart rate of pentobarbital anesthetized dogs at 0.3 mg/kg; assay type: functional, Canis lupus familiaris; procedure, shortened: as §3
Canis familiaris [12] = assay: Percentage decrease in Mean arterial pressure in pentobarbital anesthetized dogs at 0.1 mg/kg; assay type: functional, Canis lupus familiaris, Artery; procedure, shortened: as §3
Canis familiaris [13] = assay: Percentage decrease in Mean arterial pressure in pentobarbital anesthetized dogs at 3 mg/kg; assay type: functional, Canis lupus familiaris, Artery
Procedure, shortened: (§5)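 Pentobarbital-anesthetized dogs were given the agent intravenously at 1 and 3 mg/kg. Left ventricular dP/dt, heart rate and mean arterial pressure were monitored. Values are mean percent change from control ± SEM, n = 4.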

Canis familiaris [14] = assay: Mean percentage change in the left ventricular contractility (dP/dt) in pentobarbital anesthetized dogs at 1 mg/kg; assay type: functional, Canis lupus familiaris, Heart left ventricle; procedure, shortened: as §5
Canis familiaris [15] = assay: Mean percentage change in heart rate of pentobarbital anesthetized dogs at 3 mg/kg; assay type: functional, Canis lupus familiaris; procedure, shortened: as §5
Canis familiaris [16] = assay: Percentage decrease in Mean arterial pressure in pentobarbital anesthetized dogs at 1 mg/kg; assay type: functional, Canis lupus familiaris, Artery; procedure, shortened: as §5
Canis familiaris [17] = assay: Mean percentage change in the left ventricular contractility (dP/dt) in pentobarbital anesthetized dogs at 3 mg/kg; assay type: functional, Canis lupus familiaris, Heart left ventricle; procedure, shortened: as §5
Canis familiaris [18] = assay: Mean percentage change in heart rate of pentobarbital anesthetized dogs at 1 mg/kg; assay type: functional, Canis lupus familiaris; procedure, shortened: as §5
Mustela putorius furo [19] = species: Mustela putorius furo; assay: In vitro inotropic effect, 20% increase in the force of contraction of isolated ferret papillary muscle strips (Not reached at 100 uM); assay type: functional; conditions: Muscle tissue; procedure, shortened: as §4
Canis lupus familiaris [20] = species: Canis lupus familiaris; assay: Inhibition of cAMP PDE in canine brain; conditions: concentration not given here; procedure, shortened: as §2

Row | SMILES | inhibition (Canis lupus familiaris [1]) [%] | IC50 [3] [µM] | IC50 [4] [µM] | EC20 (Mustela putorius furo [7]) [µM] | inhibition (Canis lupus familiaris [9]) [%] | Decrease (Canis familiaris [13]) [%] | Increase (Canis familiaris [14]) [%] | Increase (Canis familiaris [15]) [%] | Decrease (Canis familiaris [16]) [%] | Increase (Canis familiaris [17]) [%] | Increase (Canis familiaris [18]) [%] | other results
1 | COc1ccc(C2=CC(=O)NC2)cc1OC | 46 | 40 |  |  |  |  |  |  |  |  |  | EC20 (Mustela putorius furo [2]): 6.5 µM
2 | Cc1[nH]c(=O)c(C#N)cc1-c1ccncc1 [MILRINONE] |  |  | 5.5 | 0.5 | 34 |  |  |  |  |  |  | Increase (Canis familiaris [5]): 81%; Increase (Canis familiaris [6]): 19%; Increase (Canis familiaris [8]): 57%; Decrease (Canis familiaris [10]): 30%; Increase (Canis familiaris [11]): 32%; Decrease (Canis familiaris [12]): 13%
3 | COc1ccc(C2=C(C)C(=O)NC2)cc1OC |  | 100 | 26 | 3.8 |  |  |  |  |  |  |  | 
4 | CCC1=C(c2ccc(-n3ccnc3C)cc2)CNC1=O |  |  | 39 | 4.8 | < 5 | 30 | 52 | 22 | 18 | 80 | 8 | 
5 | CC1=C(c2ccc(-n3ccnc3C)cc2)CNC1=O |  |  | 30 | 10.2 | 10 | 10 | 14 | 14 | 6 | 33 | 7 | 
6 | COc1ccc(C2CNC(=O)C2)cc1OC1CCCC1 (configuration not stated) [ROLIPRAM] | 28 | 0.8 |  |  |  |  |  |  |  |  |  | EC20 (Mustela putorius furo [19]): inactive
7 | CC1=C(c2ccc(-n3ccnc3)cc2)CNC1=O |  |  | 25 | 2.3 | 16 | 14 | 40 | 19 | 3 | 75 | 7 | 
8 | CCC1=C(c2ccc(-n3ccnc3)cc2)CNC1=O |  |  | 48 | 10.7 | 10 | 22 | 21 | 21 | 13 | 44 | 9 | 
9 | COc1ccc(C2CNC(=O)C2)cc1OC (configuration not stated) | 3 |  |  |  |  |  |  |  |  |  |  | inhibition (Canis lupus familiaris [20]): 36%; EC20 (Mustela putorius furo [19]): Not reached
